From ChEMBL document CHEMBL4715721, “Synthesis and optimization of novel allylated mono-carbonyl analogs of curcumin (MACs) act as potent anti-inflammatory agents against LPS-induced acute lung injury (ALI) in rats” (Eur J Med Chem, 2016)
Converted amounts (≈) assume the structure as drawn.

Tests used:
RAW264.7 [1] = experiment: Antiinflammatory activity in mouse RAW264.7 cells assessed as decrease in LPS-induced IL-6 secretion at 10 microM incubated for 30 mins followed by LPS stimulation and measured after 24 hrs by ELISA relative to control; type: functional; settings: RAW264.7, 24.5 h, time 1470 min
How it was run: (§1)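 RAW264.7 cells in DMEM with 10% FBS at 37 °C, 5% CO₂; pretreated with 10 μM for 30 min, then LPS 0.5 μg/mL for 24 h. Medium TNF-α and IL-6 measured by ELISA and normalized to total protein of viable cells; percent inhibition, mean ± SD of three experiments.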

[2] = Cytotoxicity against human HL7702 cells assessed as cell survival rate at 10 uM incubated for 24 hrs by MTT assay; type: cell-based; settings: HL7702 (L02) cells, read-out: Activity
How it was run: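 HL-7702 human normal hepatic cells exposed to 10 μM compound for 24 h; viability measured by MTT assay and given as survival rate, mean ± SD of three experiments.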

RAW264.7 [3] = experiment: (§2) Cytotoxicity against mouse RAW264.7 cells assessed as cell survival rate at 10 uM; type: cell-based; settings: raw264.7, 10 µM
[4] = as §2; type: cell-based; settings: RAW264.7 cells, read-out: Activity
RAW264.7 [5] = experiment: Antiinflammatory activity in mouse RAW264.7 cells assessed as decrease in LPS-induced TNF-alpha secretion at 10 microM incubated for 30 mins followed by LPS stimulation and measured after 24 hrs by ELISA relative to control; type: functional; settings: RAW264.7, 24.5 h, time 1470 min; how it was run: as §1
[6] = Octanol-water partition coefficient, logP of compound; type: physicochemical
[7] = Aqueous kinetic solubility of compound at pH 7.4; type: physicochemical; settings: read-out: Kinetic_solubility

| SMILES | inhibition at 10 µM (RAW264.7 [1]) | viability at 24 h, 10 µM [2] | Activity (RAW264.7 [3]) | viability at 10 µM [4] | inhibition at 10 µM (RAW264.7 [5]) | logP [6] | solubility kinetic [7] |
| --- | --- | --- | --- | --- | --- | --- | --- |
| C=CCc1cc(/C=C2\CN(C(C)C)C/C(=C\c3ccc(O)c(CC=C)c3)C2=O)ccc1O | 71.6% | 85.1% | Non-Toxic |  |  |  |  |
| C=CCc1cc(/C=C2\CN(C)C/C(=C\c3ccc(O)c(CC=C)c3)C2=O)ccc1O | 57.1% | 80.3% | Non-Toxic |  |  |  |  |
| C=CCc1cc(/C=C2\CN(Cc3ccccc3)C/C(=C\c3ccc(O)c(CC=C)c3)C2=O)ccc1O | 45.8% | 62.1% |  | < 70% |  |  |  |
| C=CCc1cc(/C=C2\CN(C(=O)c3ccc(F)cc3)C/C(=C\c3ccc(O)c(CC=C)c3)C2=O)ccc1O | 86.8% | 78% | Non-Toxic |  |  |  |  |
| C=CCc1cc(/C=C2\CN(CC)C/C(=C\c3ccc(O)c(CC=C)c3)C2=O)ccc1O | 67.6% | 79.6% | Non-Toxic |  |  |  |  |
| C=CCc1cc(/C=C2\CN(C3CC3)C/C(=C\c3ccc(N(C)C)cc3)C2=O)ccc1O | 74.4% | 89.4% |  |  | 35% | 3.5 | 17.1 mg/mL (≈ 41.2 mM) |
| C=CCc1cc(/C=C2\CN(S(=O)(=O)c3ccccc3)C/C(=C\c3ccc(O)c(CC=C)c3)C2=O)ccc1O | 24.8% | 63.4% |  | < 70% |  |  |  |
| C=CCc1cc(/C=C2\CN(C3CC3)C/C(=C\c3ccc(N(CC)CC)cc3)C2=O)ccc1O | 71.9% | 94% |  |  | 32.1% | 4.08 |  |
| C=CCc1cc(/C=C2\CN(C(=O)c3ccc(Cl)cc3)C/C(=C\c3ccc(O)c(CC=C)c3)C2=O)ccc1O | 89.2% | 66.2% |  | < 70% |  |  |  |
